GSTO1 inh: blocks human GSTO1 in RBBP9 counter-screen. actives 1.1% (n = 300,000). recombinant GSTO1, activity-based probe fluorescence polarization. AID 1974. P78417. inhibition, % at 5.96 µM;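 active = inhibition above the campaign mean inhibition plus 3 SD, cut at about 35% in these data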;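 also: 0% = GSTO1-1 with DMSO and 100% = wells lacking GSTO1-1 enzyme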
Target sequence (P78417 whole entry, looked up): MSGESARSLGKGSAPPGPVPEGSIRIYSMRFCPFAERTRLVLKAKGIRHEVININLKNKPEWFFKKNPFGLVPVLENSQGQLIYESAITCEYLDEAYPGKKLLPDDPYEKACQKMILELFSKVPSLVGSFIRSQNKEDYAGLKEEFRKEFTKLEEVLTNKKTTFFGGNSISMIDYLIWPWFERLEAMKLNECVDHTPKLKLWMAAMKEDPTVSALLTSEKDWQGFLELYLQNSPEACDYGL
PRMT1 inh: inhibitors of human PRMT1; AID 652257; Q99873; recombinant PRMT1, activity-based probe fluorescence polarization; actives 1.3% (n = 370,000); inhibition, % at 2.79 µM;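 active = inhibition above about 21% made by adding two undisclosed values, limit read from the data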
Target sequence (Q99873 whole entry, looked up): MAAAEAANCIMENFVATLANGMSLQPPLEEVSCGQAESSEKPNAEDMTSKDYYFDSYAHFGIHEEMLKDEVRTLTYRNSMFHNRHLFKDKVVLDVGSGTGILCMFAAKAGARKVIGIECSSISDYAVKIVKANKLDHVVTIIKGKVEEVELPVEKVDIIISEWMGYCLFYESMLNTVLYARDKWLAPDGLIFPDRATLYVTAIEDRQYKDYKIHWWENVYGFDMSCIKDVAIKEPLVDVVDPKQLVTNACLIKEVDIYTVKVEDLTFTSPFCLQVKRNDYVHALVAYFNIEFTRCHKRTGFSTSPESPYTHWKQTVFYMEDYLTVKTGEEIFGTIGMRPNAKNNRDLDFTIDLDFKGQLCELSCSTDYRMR
PAD4 inh: PAD4 (human) enzyme inhibition | recombinant PAD4, RCA probe fluorescence polarization | inhibition, % at 6.36 µM | actives 0.41% (n = 330,000) | Q9UM07;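 active = percent inhibition above a cutoff equal to the mean of all tested compounds plus 3 SD, cut at about 15% in these data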;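 also: 0% = PAD4 with RCA probe and DMSO and 100% = probe without PAD4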
eLon inh: E. coli protease La inhibition. P0A9M0. purified E. coli Lon protease, fluorescence polarization. inhibition, % at 7.94 µM. actives 0.42% (n = 360,000); in the data active = inhibition above about 13%, passing the limit was not always enough;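 also: 0% = enzyme with probe and DMSO and 100% = no enzyme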
TDP2 inh: TDP2 (human) inhibition, absorbance primary screen | AID 720702 | recombinant TDP2, T5PNP hydrolysis, p-nitrophenol absorbance 415 nm | actives 0.34% (n = 370,000) | O95551 | inhibition, % at 12.8 µM;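 active = inhibition above the mean of all tested compounds plus 3 SD, set per campaign, cut at about 25% in these data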;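 also: 0% = DMSO with enzyme and 100% = buffer with substrate but no TDP2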
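System – recombinant human TDP2 · Amount – 120 nM TDP2 per well · Buffer or medium – Mg2+-containing Tris-HCl buffer, pH 7.5 · Reagent – T5PNP substrate, 5 mM · Dosing – 12.8 µM single point, 1% DMSO · Incubation – 2 h at 37 °C · Measured by – epi absorbance · Read-out basis – percent inhibition · Benchmarks – high control without enzyme, low control DMSO plus TDP2 · Repeats – singlicate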
PRMT1 confirm: PRMT1 (human) inhibition, FP confirmation; shares compounds with PRMT1 inh; recombinant His-PRMT1, activity-based probe fluorescence polarization; inhibition, % at 2.79 µM; actives 42% (n = 3,300);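 active = mean inhibition across replicates above the hit cutoff derived for the earlier primary screen, cut at about 22% in these data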
* = called active by the depositor; / = no result given. Rows were chosen to be rich in hits. Some 2.5% of all compounds tested hit in one or more screens of this group.

SMILES | GSTO1 inh | PRMT1 inh | PAD4 inh | eLon inh | TDP2 inh | PRMT1 confirm
COC(=O)CSc1nnc(-c2n[nH]c3c2CCC3)n1N | / | 6 | / | / | 8 | /
CCOc1ccccc1NC(=O)/C=C/c1ccccc1[N+](=O)[O-] | 7 | -3 | -6 | 0 | 5 | /
CCN1/C(=C/C=C/C=C/C=C/c2sc3ccccc3[n+]2CC)Sc2ccccc21 | -31 | 53* | -38 | -32 | -5 | 23*
Cc1ccc2nc(/C(C#N)=C/c3ccccc3C(=O)O)[nH]c2c1 | -3 | -7 | -8 | -74 | 8 | /
CCN(c1ccccc1)S(=O)(=O)c1ccc(C(=O)Nc2ccncc2)cc1 | 5 | -7 | -2 | -3 | -15 | /
c1ccc(NNC2=NCCS2)cc1 | 4 | 29* | -2 | 3 | -25 | 1
O=C(O)/C=C/C(=O)Nc1ccccc1-c1ccccc1NC(=O)/C=C/C(=O)O | -1 | 53* | -2 | 15 | -4 | 26*
COC(=O)[C@]12C[C@H](CC(=O)NCc3cccs3)C(=O)N(Cc3ccc(Cl)cc3Cl)C1=C[C@H](C(C)(C)C)O[C@@H]2C | / | 1 | / | / | -12 | /
FC(F)(F)c1ccccc1Cc1c(-c2ccco2)nc2c3ccccc3ccn12 | / | 32* | / | / | -6 | 23*
CC(C)c1ccc(NC2CCCN(C(=O)CN3CCCC3=O)C2)cc1 (centres undefined) | 4 | -4 | -3 | -1 | 7 | /
COc1ccc(CCCC(=O)Nc2cc(C)ccc2OC)cc1 | 5 | 0 | 1 | -13 | -1 | /
COc1ccc2c(c1)-c1ccccc1S(=O)(=O)N(C)C2 | / | 30* | 0 | -6 | 4 | -5
CCCCN1C[C@@H](COCc2ccccc2)Oc2cc(F)ccc2S1(=O)=O | / | -5 | / | / | 1 | /
O=C(CSc1nc2cc(S(=O)(=O)N3CCOCC3)ccc2o1)Nc1c(F)cccc1F | 6 | 54* | -2 | 9 | -2 | 47*
O=S(=O)(c1ccc(F)c(F)c1)N1CCN(CCc2ccccc2)CC1 | 2 | 4 | 4 | -2 | -11 | /
O=[N+]([O-])c1cc(-c2ccc(C(=S)N3CCOCC3)o2)ccc1Cl | 16 | 44* | -14 | -1 | -2 | 18
CCOc1ccc(C=Nn2c(-c3cccc(OC(C)C)c3)n[nH]c2=S)cc1 | / | 29* | / | / | -6 | 10
COc1ccc(S[C@]2(C(=O)N3CCOCC3)CC(=O)N(c3ccccc3)[C@@H]2c2ccc(OC)cc2)cc1 | / | 6 | / | / | -7 | /
O=C(CSc1nc2cc(S(=O)(=O)N3CCOCC3)ccc2o1)NC1CCCc2ccccc21 (centres undefined) | -6 | 30* | 2 | 2 | 6 | 25*
COc1ccc(OCCN2CCC(C(=O)NC(c3ccc(Cl)cc3)c3ncccc3C)CC2)cc1 (centres undefined) | / | / | / | -16 | / | /
COC(=O)[C@]12C[C@H](CC(=O)N3CCC(c4ccccc4)CC3)C(=O)N(CCc3ccc(OC)c(OC)c3)C1=C[C@H](C(C)C)O[C@@H]2C1CC1 | / | 3 | / | / | 6 | /
OC1CCC(Nc2ncnc3sccc23)CC1 (centres undefined) | 3 | 3 | -1 | -8 | 9 | /
Cc1nnc(Nc2ccccc2)n(N)c1=O | 11 | -3 | -2 | -14 | 6 | /
NC(=O)c1ccccc1NC(=O)/C=C/C(=O)O | -2 | 3 | -4 | 0 | 2 | /
CNC(=O)c1cc2cc(Br)ccc2s1 | -1 | -6 | -3 | 14 | -30 | /
SMILES | GSTO1 inh | PRMT1 inh | PAD4 inh | eLon inh | TDP2 inh | PRMT1 confirm
COc1ccc(-c2ccc(CCC(=O)O)o2)cc1 | 2 | 58* | -4 | 0 | -3 | 5
CCOC(=O)N1CCN(C(=O)c2ccc3oc(CCCc4ccccc4)nc3c2)CC1 | 0 | 31* | -3 | 11 | -2 | -1
COc1ccc(C(=O)Nc2cc(C(=O)c3ccccc3)c(C)oc2=O)cc1 | -3 | 57* | 0 | -3 | 6 | 3
CC(=O)c1c(N2CCN(C)CC2)nc(=S)n(Cc2ccccc2)c1C | 2 | 39* | -1 | 3 | 7 | -5
COc1ccc(CC(=O)OCc2cc3ccccc3[nH]c2=O)cc1 | 8 | 3 | -4 | -9 | -1 | /
Cc1c(C(=O)OCC(C)C)[nH]c2c1C(=O)CC(c1ccco1)C2 (centres undefined) | 7 | 31* | 1 | -4 | -4 | 9
Cc1sc2cc3c(c(C(=O)c4ccccc4)[n+]2c1C)-c1cccc2cccc-3c12 | -5 | -3 | 0 | / | -20 | /
O=C(CSc1nnc(-c2ccccc2)n1-c1ccc(Cl)cc1)c1ccc(Cl)cc1 | / | -1 | / | / | 3 | /
S=C(NC1CC1)SCc1ccco1 | / | 48* | -2 | -9 | 1 | 12
CN(CC(=O)N1CCN(Cc2ccccc2)CC1)C(=O)Cc1cccc2ccccc12 | / | -5 | -4 | -1 | -10 | /
COc1ccc(CC(=O)N/N=C(\C)CC(=O)Nc2ccc(N(C)C)cc2)cc1 | 2 | -6 | 3 | -2 | -22 | /
NC(=S)N/N=C/c1ccc(-c2cc(Cl)cc(Cl)c2)o1 | -7 | 7 | -3 | -2 | 0 | /
O=C(/C=C/c1ccccc1)N1CCOCC1 | 5 | -1 | 3 | -2 | -5 | /
CCc1ccc2[nH]c(=O)c(CN(Cc3ccccc3)Cc3nnnn3Cc3ccco3)cc2c1 | 3 | 13 | -1 | -10 | -12 | /
COCCN(C(=O)c1cc(-c2ccco2)nc2ccccc12)c1c(N)n(Cc2ccccc2)c(=O)[nH]c1=O | / | 83* | -1 | -10 | 5 | 9
O=C(CSc1ccc(-c2ccco2)nn1)c1cccc([N+](=O)[O-])c1 | 12 | 31* | 0 | -13 | -9 | 4
Cc1oc(=O)c(NC(=O)c2cccc(Cl)c2)cc1C(=O)c1ccccc1 | -3 | 51* | -3 | -1 | 7 | 24*
CCOc1ccc(N2C(=O)CC(N3CCC(NC(=O)Nc4ccccc4)CC3)C2=O)cc1 (centres undefined) | -5 | 64* | 0 | 6 | 6 | 6
O=C(/C=C/c1ccco1)c1cccnc1 | 6 | 47* | 2 | -5 | -2 | 19
CCOC(=O)c1c(C)n(C)c2cc([N+](=O)[O-])c(O)c([N+](=O)[O-])c12 | 9 | 6 | -4 | -3 | -1 | /
Cc1cccc(N2C(=O)C(Cl)=C(N3CCOCC3)C2=O)c1 | 10 | 28* | -3 | 1 | 9 | 1
Clc1ccc(-c2ccc(-c3nn4c(-c5ccco5)nnc4s3)o2)cc1 | -1 | 6 | -3 | -5 | 8 | /
CCCOc1ccc(N2C(=O)CC(N3CCCC(C(=O)N4CCCC4)C3)C2=O)cc1 (centres undefined) | 12 | 39* | -1 | -15 | 8 | 6
Cc1ccc(N2C(=O)CC(Sc3nc4ccccc4o3)C2=O)cc1Cl (centres undefined) | -2 | 50* | -8 | -7 | -4 | 37*
Cc1ccc(S(=O)(=O)n2ccc(-c3c(-c4ccc(F)cc4)noc3C)n2)cc1 | / | 0 | / | / | 2 | /
COC(=O)C1CN(CCc2ccccc2)CCS(=O)(=O)N1Cc1ccccc1 (centres undefined) | / | 0 | / | / | 5 | /

Screening data as filed in PubChem BioAssay.
